Source: ChEMBL document CHEMBL6109171, “Design, Synthesis, and Evaluation of a New Fluorescent Ligand for the M2 Muscarinic Acetylcholine Receptor” (ACS Med Chem Lett, 2025)
Active and inactive are the calls of the source. The calls are words filed in the database; no cut-off is given here.

How the values were obtained:
[1] = biological target: Muscarinic acetylcholine receptor M2 and M4 (Homo sapiens) (UniProt P08173+P08172); test: Selectivity ratio of Ki for displacement of [3H]-NMS from human muscarinic M4 receptor to Ki for displacement of [3H]-NMS from human muscarinic M2 receptor; format: protein assay
How it was run: (§1)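 Membranes from CHO cells transfected with human M1–M5 receptors; competition binding against the orthosteric antagonist [3H]-N-methylscopolamine. Ki values were taken from the competition curves. Ratios divide the Ki at M1, M3, M4 or M5 by the Ki at M2 from the same assay.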

[2] = biological target: T1, Muscarinic acetylcholine receptor M2 (Homo sapiens, UniProt P08172); test: Displacement of [3H]-NMS from human muscarinic M2 receptor expressed in CHO cells; format: cell-based; how it was run: as §1
T1 sequence (P08172 whole entry): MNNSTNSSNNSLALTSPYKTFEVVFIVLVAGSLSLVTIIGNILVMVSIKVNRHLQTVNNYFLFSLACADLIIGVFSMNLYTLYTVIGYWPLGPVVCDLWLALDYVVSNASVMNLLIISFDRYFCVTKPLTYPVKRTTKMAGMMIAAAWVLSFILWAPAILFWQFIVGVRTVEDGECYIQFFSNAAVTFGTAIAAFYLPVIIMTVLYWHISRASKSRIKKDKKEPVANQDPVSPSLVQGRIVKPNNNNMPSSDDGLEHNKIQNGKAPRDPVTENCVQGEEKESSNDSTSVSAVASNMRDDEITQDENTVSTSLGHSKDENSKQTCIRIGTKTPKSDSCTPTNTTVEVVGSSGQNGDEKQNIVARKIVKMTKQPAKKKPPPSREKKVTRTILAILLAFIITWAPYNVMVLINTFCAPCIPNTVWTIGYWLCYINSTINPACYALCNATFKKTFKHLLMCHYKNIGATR

[3] = biological target: Muscarinic acetylcholine receptors; M2 & M3 (Homo sapiens) (UniProt P20309+P08172); test: Selectivity ratio of Ki for displacement of [3H]-NMS from human muscarinic M3 receptor to Ki for displacement of [3H]-NMS from human muscarinic M2 receptor; format: protein assay; how it was run: as §1
[4] = biological target: Muscarinic acetylcholine receptors; M1 & M2 (Homo sapiens) (UniProt P11229+P08172); test: Selectivity ratio of Ki for displacement of [3H]-NMS from human muscarinic M1 receptor to Ki for displacement of [3H]-NMS from human muscarinic M2 receptor; format: protein assay; how it was run: as §1
[5] = biological target: Muscarinic acetylcholine receptor M2 and M5 (Homo sapiens) (UniProt P08172+P08912); test: Selectivity ratio of Ki for displacement of [3H]-NMS from human muscarinic M5 receptor to Ki for displacement of [3H]-NMS from human muscarinic M2 receptor; format: protein assay; how it was run: as §1
[6] = biological target: T2, Muscarinic acetylcholine receptor M2 (Homo sapiens) (UniProt P08172); settings: HEK293T, filed as antagonist
T2 sequence (whole entry): T1 sequence (P08172 whole entry)

[7] = Selectivity ratio of Ki for binding affinity to M3 receptor (unknown origin) to Ki for displacement of [3H]-Pirenzepine from human muscarinic M2 receptor
[8] = Selectivity ratio of Ki for binding affinity to M1 receptor (unknown origin) to Ki for displacement of [3H]-Pirenzepine from human muscarinic M2 receptor
[9] = Selectivity ratio of Ki for binding affinity to M4 receptor (unknown origin) to Ki for displacement of [3H]-Pirenzepine from human muscarinic M2 receptor
[10] = Selectivity ratio of Ki for binding affinity to M5 receptor (unknown origin) to Ki for displacement of [3H]-Pirenzepine from human muscarinic M2 receptor
[11] = biological target: T2, Muscarinic acetylcholine receptor M2 (Homo sapiens); test: Binding affinity to human M2 receptor expressed in HEK293T cells measured for 3 min by confocal microscopic analysis; format: cell-based; settings: filed as antagonist
[12] = biological target: T2, Muscarinic acetylcholine receptor M2 (Homo sapiens); test: Binding affinity to N-terminal human M2 receptor expressed in HEK293T cell pretreated for 5 mins in presence of atropine by BRET assay; format: cell-based; settings: filed as antagonist, dose <= 1000.0 nM
[13] = Photostability of compound in PBS buffer at 4 W/450 nm measured after 10 mins; format: physicochemical
How it was run: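 Probe in PBS (pH 7) under continuous light (4 W, 450 nm); fluorescence intensity was followed over irradiation time up to 10 min.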

[14] = biological target: T2, Muscarinic acetylcholine receptor M2 (Homo sapiens); test: Binding affinity to human M2 receptor expressed in HEK293T cells by confocal microscopic analysis; format: cell-based
[15] = biological target: T2, Muscarinic acetylcholine receptor M2 (Homo sapiens); test: Binding affinity to human M2 receptor expressed in HEK293T cells by two-photon microscopic analysis; format: cell-based; settings: filed as antagonist
[16] = biological target: T2, Muscarinic acetylcholine receptor M2 (Homo sapiens); test: Binding affinity to human M2 receptor expressed in HEK293T cell membrane cells by STED microscopic analysis; format: cell membranes; settings: filed as antagonist

Chain of Muscarinic acetylcholine receptor M2 and M5 (Homo sapiens) (P08912 whole entry, looked up, one chain of several): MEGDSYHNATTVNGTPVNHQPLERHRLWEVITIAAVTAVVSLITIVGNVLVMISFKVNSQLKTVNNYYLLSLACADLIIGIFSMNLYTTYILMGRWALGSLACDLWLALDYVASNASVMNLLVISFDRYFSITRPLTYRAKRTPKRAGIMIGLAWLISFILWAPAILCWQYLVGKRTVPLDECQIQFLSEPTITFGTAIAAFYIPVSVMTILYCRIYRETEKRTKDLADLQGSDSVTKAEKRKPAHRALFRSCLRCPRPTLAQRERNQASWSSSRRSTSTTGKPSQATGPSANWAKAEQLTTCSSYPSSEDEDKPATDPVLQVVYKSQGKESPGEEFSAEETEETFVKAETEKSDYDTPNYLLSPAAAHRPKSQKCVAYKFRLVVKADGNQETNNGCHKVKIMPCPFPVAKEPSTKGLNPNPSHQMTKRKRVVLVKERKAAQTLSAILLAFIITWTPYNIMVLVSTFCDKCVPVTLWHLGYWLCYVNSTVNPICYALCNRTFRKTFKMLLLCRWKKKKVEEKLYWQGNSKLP

Structure (SMILES)	Ratio Ki [1]	Ki [2] [pM]	Ratio Ki [3]	Ratio Ki [4]	Ratio Ki [5]	other results
Cc1cc(/C=C/c2cc3c4c(c2)CCCN4CCC3)cc(C)[n+]1CCNC(=O)CCc1cn(CCCCC2CCN(CC(=O)N3c4ccccc4NC(=O)c4ccccc43)CC2)cn1	1.9	1300	51.3	5.2	30.1	–
CN(C)c1ccc2c(-c3ccc(C(=O)NCCNC(=O)CCc4cn(CCCCC5CCN(CC(=O)N6c7ccccc7NC(=O)c7ccccc76)CC5)cn4)cc3C(=O)[O-])c3ccc(=[N+](C)C)cc-3oc2c1	2	1700	72.4	3.4	155	–
CC1(C)C(/C=C/C=C/C=C2/N(CCCCCC(=O)NCCNC(=O)CCc3cn(CCCCC4CCN(CC(=O)N5c6ccccc6NC(=O)c6ccccc65)CC4)cn3)c3cccc(S(=O)(=O)O)c3C2(C)C)=[N+](CCCCS(=O)(=O)[O-])c2ccccc21	39.8	800	200	6.3	200	–
O=C(CCCCCNC(=O)COc1ccc(/C=C/C2=[N+]3C(=Cc4ccc(-c5cccs5)n4[B-]3(F)F)C=C2)cc1)NCCNC(=O)CCc1cn(CCCCC2CCN(CC(=O)N3c4ccccc4NC(=O)c4ccccc43)CC2)cn1	0.6	700	53.7	1.4	14.5	–
CN(C)c1ccc2c(-c3ccc(C(=O)NCCN4CCN(CCCCC5CCN(CC(=O)N6c7ccccc7NC(=O)c7ccccc76)CC5)CC4)cc3C(=O)[O-])c3ccc(=[N+](C)C)cc-3oc2c1	4.1	200	339	10.7	741	–
Cc1cc(/C=C/C=C/c2ccc(N(C)C)cc2)cc(C)[n+]1CCN1CCN(CCCCC2CCN(CC(=O)N3c4ccccc4NC(=O)c4ccccc43)CC2)CC1	3.2	3200	50.1	4	126	–
Nc1ccccc1C(=O)N1CCC(N2CCC(Cc3ccc(S(=O)(=O)c4cccc(Cl)c4)cc3)CC2)CC1	–	–	–	–	–	Ka [6]: 8.06 10^3/s/M
Cc1cc(/C=C/C=C/c2ccc(N(C)C)cc2)cc(C)[n+]1CCNC(=O)CCc1cn(CCCCC2CCN(CC(=O)N3c4ccccc4NC(=O)c4ccccc43)CC2)cn1	4.7	900	93.3	5.4	77.6	–
CCN(CC)CC1CCCCN1CC(=O)N1c2ccccc2C(=O)Nc2cccnc21 (stereo not given)	–	–	–	–	–	Ratio Ki [7]: 16; Ratio Ki [8]: 7; Ratio Ki [9]: 4; Ratio Ki [10]: 44
Cc1cc(/C=C/c2cc3c4c(c2)CCCN4CCC3)cc(C)[n+]1CCN1CCN(CCCCC2CCN(CC(=O)N3c4ccccc4NC(=O)c4ccccc43)CC2)CC1	2.8	1000	66	5	132	–
CCCC(C)(C)C(=O)N(CC)CCCC1CCN(CC(=O)N2c3ccc(Cl)cc3C(=O)Nc3cccnc32)CC1	–	–	–	–	–	Ratio Ki [7]: 26; Ratio Ki [8]: 355; Ratio Ki [9]: 6; Ratio Ki [10]: 48
O=C(CCOCCOCCNC(=O)c1ccc(-c2c3cc(F)c(=O)cc-3oc3cc(O)c(F)cc23)c(C(=O)O)c1)NCCOCCOCCNc1ccccc1C(=O)N1CCC(N2CCC(Cc3ccc(S(=O)(=O)c4cccc(Cl)c4)cc3)CC2)CC1	–	–	–	–	–	Activity [11]: Active; Activity [12]: Dose-dependent-effect; Stability [13]: Stable; Activity [14]: inactive; Activity [15]: Active; Activity [16]: Active
